# pIC50: −log10 of the molar value.
# What was measured:
# [1] = target: T1, Tyrosine-protein phosphatase non-receptor type 1 (Homo sapiens, UniProt P18031); assay: Inhibition of recombinant human GST-tagged PTP1B catalytic domain expressed in Escherichia coli BL21 using para-nitrophenyl phosphate as substrate
# T1 sequence (P18031 whole entry): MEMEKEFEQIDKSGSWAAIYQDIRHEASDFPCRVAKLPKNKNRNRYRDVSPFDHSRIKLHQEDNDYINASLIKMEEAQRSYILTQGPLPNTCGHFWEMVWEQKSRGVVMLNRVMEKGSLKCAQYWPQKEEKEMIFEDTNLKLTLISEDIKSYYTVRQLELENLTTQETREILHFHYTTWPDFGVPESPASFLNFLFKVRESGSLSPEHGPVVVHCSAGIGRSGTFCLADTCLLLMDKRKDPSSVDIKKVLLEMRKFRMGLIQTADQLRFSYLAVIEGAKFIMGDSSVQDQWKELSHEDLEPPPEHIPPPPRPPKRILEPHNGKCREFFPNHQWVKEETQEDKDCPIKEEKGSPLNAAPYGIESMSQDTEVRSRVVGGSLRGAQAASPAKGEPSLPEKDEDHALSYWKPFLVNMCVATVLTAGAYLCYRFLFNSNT
# [2] = Cytotoxicity against human L02 cells assessed as cell viability at 10 uM after 24 hrs by MTS assay relative to control; type: cell-based; settings: read-out: Activity
# In short: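 Human […] L02 cells were seeded and cultured overnight, then exposed to the compound at varying concentrations for 24 h. Medium containing the water-soluble tetrazolium MTS reagent was added, and the cells were incubated at 37 °C for 2 h to read out viability.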
Compound,pIC50 [1],"viability at 24 h, 10 µM [2]"
CC1(C)C[C@H](O)[C@]2(CO)[C@H](O)C[C@]3(C)C(=CC[C@@H]4[C@@]5(C)CC[C@H](O)C(C)(C)[C@@H]5CC[C@]43C)[C@@H]2C1,5.05,> 90%
CC1(C)CC[C@]2(C)CC[C@@]3(C)[C@]4(C)CC[C@H]5C(C)(C)[C@@H](O)CC[C@]5(C)[C@H]4[C@H](O)C(=O)[C@]3(O)[C@@H]2C1,5.87,> 90%
CC(=O)O[C@H]1[C@@H](O)[C@@]2(CO)[C@@H](O)CC(C)(C)C[C@H]2C2=CC[C@@H]3[C@@]4(C)CCC(=O)C(C)(C)[C@@H]4CC[C@@]3(C)[C@@]21C,4.35,> 90%
CC1(C)CC[C@]2(CO)[C@H](O)[C@H](O)[C@]3(C)C(=CC[C@@H]4[C@@]5(C)CC[C@H](O)C(C)(C)[C@@H]5CC[C@]43C)[C@@H]2C1,4.84,> 90%
CC1(C)CC[C@]2(C(=O)O)CC[C@]3(C)C(=CC[C@@H]4[C@@]5(C)CC[C@H](O)C(C)(C)[C@@H]5CC[C@]43C)[C@@H]2C1 [OLEANOLIC_ACID],–,> 90%
CC(C)(O)[C@@H]1CC[C@]2(C)CC[C@]3(C)C(CC[C@@H]4[C@@]5(C)CC[C@H](O)C(C)(C)[C@@H]5CC[C@]43C)[C@H]12 (stereo not given in full),4.91,> 90%
C/C=C(/C)C(=O)O[C@H]1CC(C)(C)C[C@H]2C3=CC[C@@H]4[C@@]5(C)CC[C@H](O)C(C)(C)[C@@H]5CC[C@@]4(C)[C@]3(C)[C@@H](O)[C@@H](OC(C)=O)[C@@]12CO,5.31,> 90%
C[C@H]1[C@H](C)CC[C@]2(C)CC[C@]3(C)C(=CC[C@@H]4[C@@]5(C)CC[C@H](O)C(C)(C)[C@@H]5CC[C@]43C)[C@H]12,4.72,> 90%

# More lines, main results first:
pIC50 [1],Compound,"viability at 24 h, 10 µM [2]"
4.32,CC(=O)O[C@@H]1[C@H](O)[C@]2(C)C(=CC[C@@H]3[C@@]4(C)CC[C@H](O)C(C)(C)[C@@H]4CC[C@]32C)[C@@H]2CC(C)(C)C[C@H](O)[C@]12CO,> 90%
5.13,C/C=C(/C)C(=O)O[C@H]1CC(C)(C)C[C@H]2C3=CC[C@@H]4[C@@]5(C)CC[C@H](O)C(C)(C)[C@@H]5CC[C@@]4(C)[C@]3(C)[C@@H](OC(C)=O)[C@@H](O)[C@@]12CO,> 90%
4.99,CC(=O)O[C@@H]1C[C@]2(C)C(=CC[C@@H]3[C@@]4(C)CC[C@H](O)C(C)(C)[C@@H]4CC[C@]32C)[C@@H]2CC(C)(C)C[C@H](O)[C@]12CO,> 90%
4.70,CC(=O)O[C@@H]1[C@H](O)[C@]2(C)C(=CC[C@@H]3[C@@]4(C)CCC(=O)C(C)(C)[C@@H]4CC[C@]32C)[C@@H]2CC(C)(C)C[C@H](O)[C@]12CO,> 90%
5.59,C/C=C(/C)C(=O)O[C@H]1CC(C)(C)C[C@H]2C3=CC[C@@H]4[C@@]5(C)CC[C@H](O)C(C)(C)[C@@H]5CC[C@@]4(C)[C@]3(C)[C@@H](O)[C@@H](O)[C@@]12CO,> 90%
4.31,CC1(C)C[C@H](O)[C@]2(CO)[C@H](O)[C@H](O)[C@]3(C)C(=CC[C@@H]4[C@@]5(C)CCC(=O)C(C)(C)[C@@H]5CC[C@]43C)[C@@H]2C1,> 90%
< 4.00,CC1(C)CC[C@]2(C)CC[C@]3(C)C(=CC[C@@H]4[C@@]5(C)CC[C@H](O)C(C)(C)[C@@H]5CC[C@]43C)[C@@H]2C1 [beta-AMYRIN],> 90%
4.77,CC1(C)C[C@H](O)[C@]2(CO)[C@H](O)[C@H](O)[C@]3(C)C(=CC[C@@H]4[C@@]5(C)CC[C@H](O)C(C)(C)[C@@H]5CC[C@]43C)[C@@H]2C1,> 90%
5.43,C=C(C)[C@@H]1CC[C@]2(C)CC[C@]3(C)[C@H](CC[C@@H]4[C@@]5(C)CC[C@H](O)C(C)(C)[C@@H]5CC[C@]43C)[C@@H]12 [LUPEOL],> 90%
4.96,C/C=C(/C)C(=O)OC[C@@]12[C@H](O)[C@H](O)[C@]3(C)C(=CC[C@@H]4[C@@]5(C)CC[C@H](O)C(C)(C)[C@@H]5CC[C@]43C)[C@@H]1CC(C)(C)C[C@@H]2O,> 90%
